Assay [1] is described as follows: Inhibition of human TERT expression in H1299 cells at 100 uM after 24 hrs by secreted alkaline phosphatase reporter gene assay relative to control; values are per cent of control. Conditions: NCI-H1299. A general note: In a reporter assay the amount or activity of a reporter protein is the signal.
Assay [2] has as its system H1299. The assay is described as follows: Inhibition of human telomerase in H1299 cell lysate compound incubated post-telomerase extension by PCR-based telomeric repeat amplification protocol assay. Format: cell-free. The essentials: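 Modified TRAP assay (TRAP-M) to test for interference with Taq polymerase. Compound was added to H1299 extract reactions right after the telomerase extension step and before PCR amplification.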

The test system of assay [3] is H1299. As to the kind of experiment: (§1) Inhibition of human telomerase in H1299 cell lysate compound incubated for 5 mins prior to telomerase extension by PCR-based telomeric repeat amplification protocol assay. Format: cell-free. The essentials: (§2)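 TRAP assay on telomerase-active H1299 cell extracts, with RNase A-treated extract as the negative control. Compound was preincubated with extract for 5 min at room temperature before the telomerase extension and PCR amplification. The initial screen used 10 µM, and IC50 came from a dose series.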

Assay [4] is described as follows: as §1. Format: cell-free. The method in brief:
as §2

Assay [5] can be described thus: Inhibition of human TERT expression in H1299 cells at 10 uM after 24 hrs by secreted alkaline phosphatase reporter gene assay relative to control; values are per cent of control. The settings on record: NCI-H1299.
A short description of assay [6]: Cytotoxicity against human H1299 cells assessed as cell growth at 1 uM after 48 hrs by MTT assay. Format: functional. Conditions: NCI-H1299, 48 h, read-out: Activity. The essentials:
(§3)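 H1299 non-small lung cancer cells were grown in RPMI 1640 with 10% FBS and penicillin/streptomycin at 37 °C in 5% CO2. About 2×10³ cells were seeded per well and held 24 h, then washed with PBS and given fresh medium. Compound, freshly dissolved in DMSO and diluted in complete medium, was added for 48 h. MTT was read at 550 nm after SDS/DMF lysis at 37 °C for 16 h. Values are from three experiments, untreated = 100%, ±SD.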
Background: Formazan colour is commonly taken as a measure of viable cells.

Assay [7] is described as follows: Cytotoxicity against human H1299 cells assessed as cell growth at 10 uM after 48 hrs by MTT assay. Format: functional. Conditions: NCI-H1299, 48 h, read-out: Activity. The method in brief: as §3
A short description of assay [8]: Inhibition of human TERT expression in H1299 cells at 1 uM after 24 hrs by secreted alkaline phosphatase reporter gene assay relative to control; values are per cent of control. Conditions: NCI-H1299.
Assay [9] is described as follows: Cytotoxicity against human H1299 cells assessed as cell growth at 100 uM after 48 hrs by MTT assay. Format: functional. Conditions: NCI-H1299, 48 h, read-out: Activity. The essentials: as §3
For assay [10], the system named is H1299. As to the kind of experiment: Inhibition of human telomerase in H1299 cell lysate at 10 uM by PCR-based telomeric repeat amplification protocol assay. Format: cell-free. The method in brief:
as §2

Activity calls are given as the source filed them. No cut-off for these calls is given here.

As to `CN(C)CCCCNCCC(=O)Nc1cccc2c1C(=O)c1c(NC(=O)CCNCCCCN(C)C)cccc1C2=O`, the level, % of control was 4% in assay [1], 97% in [5] and 121% in assay [8]. Besides, the inhibition result in the assay on H1299 [2] and with H1299 [3] was “Dose-dependent effect” throughout. Further, half-maximal inhibition in [4] (IC50) required 6 µM. Moreover, the growth at 1 µM in assay [6] was 98%. Besides, the growth at 10 µM in [7] was determined as 74%. Moreover, the growth at 100 µM in assay [9] came out at 7%. For the same compound, the inhibition result in the assay on H1299 [10] was “Active”.
Take `CC(C)NCCC(=O)Nc1cccc2c1C(=O)c1c(NC(=O)CCNC(C)C)cccc1C2=O`: the figures for the level, % of control in assay [1], in [5] and in assay [8] were 0%, 16% and 106%, respectively. Besides, the inhibition result in the assay with H1299 [2] and with H1299 [3] was “Dose-dependent effect” throughout. In [4], the IC50 (commonly the concentration needed to halve the response being measured) worked out at 3 µM. Also, the growth at 1 µM in assay [6] stood at 101%. For the same compound, the growth at 10 µM in assay [7] was found to be 29%. Further, the growth at 100 µM in assay [9] turned out to be 14%. Moreover, the inhibition result in the assay with H1299 [10] was “Active”.
`COC(=O)[C@@H]1CCCN1CC(=O)Nc1cccc2c1C(=O)c1c(NC(=O)CN3CCC[C@H]3C(=O)OC)cccc1C2=O`: the results for the level, % of control in [1], in assay [5] and in [8] were 8%, 59% and 87%, respectively. Further, the growth at 1 µM in assay [6] came out at 88%. Also, in assay [7], the growth at 10 µM came out at 104%. Further, the growth at 100 µM in [9] was found to be 93%.
Turning to `CC(C)(C)OC(=O)NCCNCCC(=O)Nc1cccc2c1C(=O)c1c(NC(=O)CCNCCNC(=O)OC(C)(C)C)cccc1C2=O`, the level, % of control worked out at 33% in assay [1], 84% in [5] and 100% in assay [8]. Besides, the growth at 1 µM in assay [6] turned out to be 82%. Also, in [7], the growth at 10 µM was determined as 78%. Moreover, the growth at 100 µM in assay [9] worked out at 11%.
In the case of `CC(C)NCC(=O)Nc1cccc2c1C(=O)c1c(NC(=O)CNC(C)C)cccc1C2=O`, the figures for the level, % of control in [1], in [5] and in assay [8] were 35%, 101% and 103%, respectively. Also, in assay [6], the growth at 1 µM came out at 89%. Moreover, in [7], the growth at 10 µM came to 86%. Besides, the growth at 100 µM in assay [9] turned out to be 14%.
As for `CN(C)CCCNCCC(=O)Nc1cccc2c1C(=O)c1c(NC(=O)CCNCCCN(C)C)cccc1C2=O`, the level, % of control in assay [1] worked out at 20%; in [5] it was 95%; in [8] it was 95%. Also, the growth at 1 µM in [6] stood at 122%. Besides, the growth at 10 µM in [7] is 105%. For the same compound, the growth at 100 µM in assay [9] is 21%.

The values above are taken from ChEMBL document CHEMBL1949585, “Design, synthesis and evaluation of telomerase inhibitory, hTERT repressing, and anti-proliferation activities of symmetrical 1,8-disubstituted amidoanthraquinones” (Eur J Med Chem, 2012).
